Measured values reported in publication PMC6857568 (Molecular Biology of the Cell, 2019).

What was measured:
[1] = system: taxol-stabilized Atto647N-labeled microtubules; assay: Microtubule-binding by TIRF microscopy on taxol-stabilized microtubules; set-up: species or system pig
[2] = system: dynamic Alexa 647–labeled microtubules; assay: Microtubule dynamics; type: biochemical, pig; settings: vs MOCK
[3] = system: Alexa 647–labeled tubulin; assay: Spontaneous microtubule nucleation assay; type: biochemical, pig; settings: 100 nM, 5 min, 35°C; for microtubules nucleated de novo: ± SD, MOCK 0.6 ± 0.4
[4] = system: depolymerizing microtubule plus ends / intersecting microtubules; assay: Outcome of depolymerizing plus end crossing an intersecting microtubule; type: biochemical, pig; settings: for pulling events (in words): 50 or 100 nM (starPEG-(KA7)4-TAMRA); for pick-up of tubulin aggregates tracking depolymerizing plus ends: dynamic microtubule assay
Procedure, shortened: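 Peptide was present in the dynamic-seed assay (14 µM Alexa 647 tubulin, GTP, 35°C). Dual-color time-lapse ran at one frame per 3 s. Peptide intensity at a crossing was the background-corrected integrated intensity of a five-pixel circle, taken in the frame where the depolymerizing plus end crossed the intersecting microtubule. Multiple-peak Gaussian fitting was used.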

[5] = system: dynamic Alexa 647–labeled microtubules; assay: Bundling of dynamic microtubules; type: biochemical, pig; settings: 50 or 100 nM starPEG-(KA7)4-TAMRA; 50 nM starPEG-(DA7)4-TAMRA; 35°C
Procedure, shortened: (§1)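 Dynamic assay: biotinylated GMP-CPP pig tubulin seeds were bound to anti-biotin antibody, then given 14 µM Alexa 647 tubulin with 1 mM GTP, methylcellulose, casein and oxygen scavenger in PIPES pH 6.8. Peptide was present at the stated concentrations, at 35°C for up to 30 min. Dual-color time-lapse was one frame per 3 s; kymographs were analyzed manually.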

[6] = system: subtilisin-treated GMP-CPP/taxol double-stabilized microtubules; assay: Binding to subtilisin-treated; set-up: species or system pig; settings: C-termini removed
Procedure, shortened: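 GMP-CPP microtubules were digested with 200 µg/ml subtilisin A in BRB80 plus 10 µM taxol for 1 h at 30°C, then stopped with 10 mM PMSF. Digestion was checked by SDS-PAGE. Brightly labeled (1:4) digested and dimly labeled (1:20) undigested microtubules shared one channel. Peptide binding was imaged by TIRF at 25°C in the stabilized-microtubule buffer.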

[7] = system: taxol-stabilized ATTO 647N-labeled microtubules; assay: Single-molecule diffusion and track-switching on the microtubule lattice; type: binding, pig
Procedure, shortened: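 Peptide at 1 nM was imaged on taxol microtubules at 25°C in BRB80. Recordings were 5-min continuous streams at 100-ms exposure (532 nm). Single molecules were tracked automatically (minimum 5 frames, maximum 3-frame break) and checked against kymographs. D came from MSD linear regression and from a covariance-based estimator weighted by trajectory length.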

[8] = system: dynamic Alexa 647–labeled microtubules; assay: Tracking of microtubule ends on dynamic microtubules; type: biochemical, pig
Procedure, shortened: as §1

[9] = system: depolymerizing microtubule plus ends / intersecting microtubules; assay: Bending forces of pulled microtubules during pulling events; type: biochemical, pig; settings: beam equation, deflection angle ≤30°, corrected force, mean ± SD, N = 11
[10] = system: overlaps of taxol-stabilized microtubules; assay: Accumulation in overlaps of taxol-stabilized microtubules; type: binding, pig
[11] = system: rat kinesin-1 (rKin430-GFP); assay: Kinesin-1 stepping; type: biochemical; settings: 5 and 25 nM
Procedure, shortened: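 GFP-tagged truncated rat kinesin-1 (1–430) ran on antibody-bound taxol microtubules with 1 mM ATP and peptide, at 25°C. Movies were 5 min at 100-ms exposure (488 nm), with a peptide snapshot beforehand. Landing rate, velocity, dwell time and run length were scored manually from kymographs. Gaussian and log-normal fits were applied; half-maxima of cumulative plots were reported.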

[12] = biological target: Atto647N-labeled microtubules of pig brain tubulin (pig) (UniProt Q2XVP4); assay: TIRF microscopy binding assay
[13] = average, n = 19 tracking events, 35°C

starPEG-(DA7)4-TAMRA
microtubule binding ([1]; high nanomolar concentrations (i.e., >250 nM), charge-inverted control): does not show any microtubule binding
effect on microtubule dynamics (in words) ([2]; 50 nM): do not change microtubule dynamics compared with MOCK control
microtubules nucleated de novo [3]: 0.8 ± 1.0 MT per minute and field of view
pulling events (in words) [4]: none
pick-up of tubulin aggregates tracking depolymerizing plus ends [4]: not evident
microtubule bundling [5]: not in the presence of 50 nM starPEG-(DA7)4-TAMRA

starPEG-(KA7)4-TAMRA
saturation of microtubule binding ([1]; taxol-stabilized microtubules, BRB80, 25°C): ~200 nM
effect of subtilisin protease treatment on microtubule binding [6]: completely abolishes microtubule binding
diffusion coefficient (overall) ([7]; 25°C, BRB80): ~0.3 µm^2s^–1
diffusion coefficient D (MSD) ([7]; mean square displacement, linear regression, mean ± SEM, N = 998, 1 nM, 25°C, BRB80): 0.33 ± 0.04 µm^2s^–1
track-switching at microtubule intersections ([7]; single molecules, taxol-stabilized microtubules): able to switch their microtubule track at microtubule–microtubule intersections
tracking of growing microtubule plus end ([8]; after rescue event): unable to track the growing microtubule plus end
microtubule shortening during tracked depolymerization events [8, 13]: ~60%
microtubule-bound intensity lost during one depolymerization event [8, 13]: ~30%
minus-end tracking ([8]; dynamic microtubules): could not observe any minus-end-tracking event
concentration on remaining microtubule lattice by end-tracking ([8]; normalized intensity / normalized length): about twofold
effect on rescue frequency (in words) ([2]; 50 and 100 nM): 100 nM but not 50 nM starPEG-(KA7)4-TAMRA significantly reduces the rescue frequency
effect on growth velocity (in words) ([2]; 50 or 100 nM): increases the growth velocity significantly
microtubule nucleation (in words) [3]: robust nucleation is evident
microtubules nucleated de novo [3]: 9 ± 2.5 MT per minute and field of view
pulling events (in words) [4]: frequent pulling events
pick-up of tubulin aggregates tracking depolymerizing plus ends [4]: eventually picked up surface-associated tubulin aggregates that started to diffuse along the microtubule lattice and tracked depolymerizing plus ends
bending force during pulling events (mean) [9]: 4.2 ± 2.7 pN
microtubule bundling [5]: pronounced microtubule bundling
accumulation in microtubule overlaps (in words) ([10]; low density (5 nM)): preferentially binds to or accumulates in overlaps of taxol-stabilized microtubules
accumulation in microtubule overlaps (in words) ([10]; near a half-saturating concentration (25 nM)): this effect is lost
effect on kinesin-1 dwell time (in words) [11]: does not significantly affect the motor’s average dwell time
effect on kinesin-1 landing rate (in words) [11]: significantly decreases the landing rate of kinesin-1 in a concentration-dependent manner
effect on kinesin-1 run length (in words) [11]: nor the average motor run length
effect on kinesin-1 velocity (in words) [11]: slightly increased

starPEG-(KA7)4-TAMRA (designed binder)
Kd [12]: 30 nM
concentration at which saturation is reached [12]: 200 nM
